Test results published in ChEMBL document CHEMBL3112486, “Novel class of benzoic acid ester derivatives as potent PDE4 inhibitors for inhaled administration in the treatment of respiratory diseases” (J Med Chem, 2014).
Each block holds one compound with its values, some of them ahead of it. Activity calls are given as the source filed them. The calls are words filed in the database; no cut-off is given here.

What was measured:
[1] = Half life in rat lung S9 fraction; type: ADME, tissue-based
Outline: (§1)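 Lung S9 fraction (0.5 mg protein/mL) incubated in duplicate with compound at 1 μM in Dulbecco's buffer pH 7.4, 37 °C, with 1 mM NADPH. Samples taken at 0, 15, 30, 60 min and quenched in ice-cold acetonitrile; unchanged compound measured by LC−MS/MS. Controls were no-NADPH and buffer-only incubations; 7-ethoxyresorufin 1 μM served as phase I positive control.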

Cavia porcellus [2] = test: Inhibition of ovalbumin-induced lung eosinophilia in Dunkin-Hartley guinea pig at 0.01 umol/kg administered intratracheally 2 hrs before ovalbumin challenge; type: functional; conditions: inhaled or nasal
Outline: (§2)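 Sensitized guinea pigs challenged on day 20 after first sensitization with a 1 h aerosol of OVA (10 μg/mL in saline); sham group received saline aerosol. Compound given intratracheally as a dry powder formulation 2 h or 24 h before challenge. Read-out was airway/lung eosinophil influx.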

[3] = Metabolic stability in rat plasma assessed as compound remaining at 5 uM after 1 hr by LC-MS/MS analysis; type: ADME, cell-free; conditions: read-out: Stability
Outline: (§3)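 Compound from 5 mM DMSO stock added to plasma at 5 μM final and incubated at 37 °C up to 120 min. Aliquots taken at 0, 15, 30, 60, 90, 120 min and quenched with 2 volumes of chilled acetonitrile, then centrifuged.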

[4] = Apparent permeability across human Caco2 cells at 10 uM after 2 hrs by LC-MS/MS analysis; type: ADME, cell-based; conditions: Caco-2
Outline: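 Caco-2 cells cultured 24 h, then switched to enterocyte differentiation medium for 3 days to form monolayers. Test compound 10 μM in DMEM (1% DMSO) added apically; apical pH 6.5, basolateral pH 7.4. After 2 h at 37 °C, apical, basolateral and starting solutions quantified by LC−MS/MS. Papp (nm/s) = flux/initial donor concentration; caffeine and cimetidine run as references.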

U-937 [5] = test: Selectivity ratio of IC50 for human platelet PDE3 to IC50 for PDE4 isolated from human U937 cells; type: cell-based
Outline: (§4)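 PDE1 from bovine brain, PDE6 from bovine retina, PDE2/3/5 from human platelets. Each was tested in a radiometric two-step assay at five concentrations, in duplicate, starting at 30 μM with 1:10 serial dilution and 1% DMSO. […] Ratio = PDEx IC50 / PDE4 IC50.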

Phosphodiesterase 4 [6] = target: T1, Phosphodiesterase 4 (Homo sapiens, UniProt P27815+Q08499+Q07343+Q08493); test: Inhibition of PDE4 activity in human PBMC assessed as inhibition of LPS-induced TNFalpha release after 18 hrs by ELISA
Outline: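 Human PBMCs plated at 10^5 cells/well in RPMI 1640 without phenol red plus 10% FBS, at 37 °C, 5% CO2. Compound added at 10^-15 to 10^-6 M (final DMSO 0.2%), with E. coli LPS at 3 ng/mL final, for 18 h. TNFα in supernatant measured by paired-antibody ELISA. IC50 from four-parameter logistic nonlinear regression, reported with 95% confidence intervals.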

Cavia porcellus [7] = test: Inhibition of ovalbumin-induced lung eosinophilia in Dunkin-Hartley guinea pig at 0.1 umol/kg administered intratracheally 2 hrs before ovalbumin challenge; type: functional; conditions: inhaled or nasal; outline: as §2
Phosphodiesterase 4 [8] = target: T1, Phosphodiesterase 4; test: Inhibition of PDE4 isolated from human U937 cells assessed as […] by LANCE assay; type: cell-free; conditions: u-937
[9] = Permeability across apical to basolateral side in human Calu3 cells at 1.5 to 7 uM up to 120 mins by LC-MS/MS analysis; type: ADME, cell-based; conditions: calu-3, 2 h
Outline: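 Calu-3 cells grown on Transwell filters in MEM at 37 °C, 5% CO2, for 3 days plus a further 11–27 days until confluent. Compound added apically at 1.5, 3.5 and 7 μM. Receiver compartment sampled at 0, 30, 60, 90, 120 min; quantified by LC−MS/MS.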

[10] = Inhibition of bovine retina PDE6; set-up: species or system Bos taurus
Outline: (§5)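 Radiometric two-step assay (modified Thompson–Appleman). PDE1 from bovine brain; PDE2, PDE3, PDE5 from human platelets; PDE6 from bovine retina. Compound tested in duplicate at five concentrations, starting at 30 μM with 1:10 serial dilution, 1% final DMSO.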

U-937 [11] = test: Selectivity ratio of IC50 for bovine retina PDE6 to IC50 for PDE4 isolated from human U937 cells; type: cell-based; outline: as §4
[12] = Half life in rat lung slices at 1 uM after 2 hrs by LC-MS/MS analysis; type: ADME, tissue-based
Outline: (§6)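 Fresh lung slices preincubated 1 h at 37 °C under 95% O2/5% CO2 in DMEM/F12 with 10% FCS, then incubated with compound at 1 μM in MEM-Earle without phenol red for up to 2 h. Three replicates for human slices, four for rat. Compound measured by LC−MS/MS at 0, 20, 40, 60, 90, 120 min; testosterone (n = 2) checked slice viability.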

[13] = Half life in human lung S9 fraction; type: ADME, tissue-based; outline: as §1
[14] = Metabolic stability in lung parenchyma of COPD patients under hydrolytic/proteolytic condition; type: ADME, tissue-based; conditions: human
U-937 [15] = test: Selectivity ratio of IC50 for human platelet PDE5 to IC50 for PDE4 isolated from human U937 cells; type: cell-based; outline: as §4
Cavia porcellus [16] = test: Inhibition of ovalbumin-induced lung eosinophilia in Dunkin-Hartley guinea pig at 1 umol/kg administered intratracheally 2 hrs before ovalbumin challenge; type: functional; conditions: inhaled or nasal; outline: as §2
Cavia porcellus [17] = test: Inhibition of ovalbumin-induced lung eosinophilia in Dunkin-Hartley guinea pig at 3 umol/kg administered intratracheally 2 hrs before ovalbumin challenge; type: functional; conditions: inhaled or nasal; outline: as §2
[18] = n-Octanol-buffer partition coefficient, log D of the compound at pH 7.4 by shake-flask method
[19] = Plasma protein binding in rat at 5 uM after 5 hrs by LC-MS/MS analysis; type: ADME, cell-free; conditions: read-out: PPB (converted)
Outline: (§7)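 Equilibrium dialysis: plasma spiked at 5 μM (from 500 μM stock) dialysed against phosphate buffer pH 7.4 for 5 h at 37 °C with slow rotation. Samples extracted with ACN/MeOH containing verapamil internal standard, centrifuged, and analysed by LC−MS/MS.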

[20] = Half life in human lung slices at 1 uM after 2 hrs by LC-MS/MS analysis; type: ADME, tissue-based; outline: as §6
Cavia porcellus [21] = test: Inhibition of ovalbumin-induced lung eosinophilia in Dunkin-Hartley guinea pig at 0.01 to 3 umol/kg administered intratracheally 24 hrs before ovalbumin challenge; type: functional, organism-based; outline: as §2
[22] = target: T2, cGMP-dependent 3',5'-cyclic phosphodiesterase (Homo sapiens, UniProt O00408); test: Inhibition of human platelet PDE2; outline: as §5
T2 sequence (O00408 whole entry): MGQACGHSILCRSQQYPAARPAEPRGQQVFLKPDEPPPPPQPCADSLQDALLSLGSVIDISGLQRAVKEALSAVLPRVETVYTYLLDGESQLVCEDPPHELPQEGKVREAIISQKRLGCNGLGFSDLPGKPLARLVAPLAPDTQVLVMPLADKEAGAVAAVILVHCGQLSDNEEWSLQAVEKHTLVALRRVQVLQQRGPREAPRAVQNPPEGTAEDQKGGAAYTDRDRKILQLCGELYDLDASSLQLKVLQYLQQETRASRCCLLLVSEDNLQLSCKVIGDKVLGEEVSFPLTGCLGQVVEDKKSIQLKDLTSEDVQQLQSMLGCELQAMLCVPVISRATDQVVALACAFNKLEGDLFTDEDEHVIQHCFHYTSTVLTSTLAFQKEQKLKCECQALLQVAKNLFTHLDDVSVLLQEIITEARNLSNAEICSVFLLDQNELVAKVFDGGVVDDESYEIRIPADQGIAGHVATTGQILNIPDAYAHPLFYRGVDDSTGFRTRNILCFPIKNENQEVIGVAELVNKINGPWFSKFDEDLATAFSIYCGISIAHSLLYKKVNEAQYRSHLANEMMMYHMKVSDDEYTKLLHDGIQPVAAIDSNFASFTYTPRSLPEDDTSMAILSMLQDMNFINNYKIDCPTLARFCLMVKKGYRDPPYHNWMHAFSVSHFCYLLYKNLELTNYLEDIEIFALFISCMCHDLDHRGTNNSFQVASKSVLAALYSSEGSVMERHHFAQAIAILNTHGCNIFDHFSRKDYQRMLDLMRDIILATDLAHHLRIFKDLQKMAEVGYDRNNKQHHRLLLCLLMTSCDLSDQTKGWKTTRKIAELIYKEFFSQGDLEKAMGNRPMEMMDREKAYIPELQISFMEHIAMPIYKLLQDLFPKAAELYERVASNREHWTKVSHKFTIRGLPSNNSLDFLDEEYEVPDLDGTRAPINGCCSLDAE

Phosphodiesterase 3 [23] = target: T3, Phosphodiesterase 3 (Homo sapiens, UniProt Q14432+Q13370); test: Inhibition of human platelet PDE3; outline: as §5
[24] = Metabolic stability in human plasma assessed as compound remaining at 5 uM after 1 hr by LC-MS/MS analysis; type: ADME, cell-free; conditions: read-out: Stability; outline: as §3
[25] = Inhibition of bovine brain PDE1; set-up: species or system Bos taurus; outline: as §5
Cavia porcellus [26] = test: Inhibition of ovalbumin-induced lung eosinophilia in Dunkin-Hartley guinea pig administered intratracheally 2 hrs before ovalbumin challenge; type: functional; outline: as §2
[27] = Metabolic stability in rat lung S9 fraction assessed as compound remaining at 1 uM after 1 hr by LC-MS/MS analysis; type: ADME; conditions: read-out: Stability; outline: as §1
[28] = Metabolic stability in human lung S9 fraction assessed as compound remaining at 1 uM after 1 hr by LC-MS/MS analysis; type: ADME; conditions: read-out: Stability; outline: as §1
U-937 [29] = test: Selectivity ratio of IC50 for human platelet PDE2 to IC50 for PDE4 isolated from human U937 cells; type: cell-based; outline: as §4
[30] = Plasma protein binding in human at 5 uM after 5 hrs by LC-MS/MS analysis; type: ADME, cell-free; conditions: read-out: PPB (converted); outline: as §7
[31] = target: 3',5'-cyclic-AMP phosphodiesterase 4B (Homo sapiens) (UniProt Q07343); conditions: Sf9
Chain of 3',5'-cyclic-AMP phosphodiesterase 4B (Homo sapiens) (Q07343 whole entry): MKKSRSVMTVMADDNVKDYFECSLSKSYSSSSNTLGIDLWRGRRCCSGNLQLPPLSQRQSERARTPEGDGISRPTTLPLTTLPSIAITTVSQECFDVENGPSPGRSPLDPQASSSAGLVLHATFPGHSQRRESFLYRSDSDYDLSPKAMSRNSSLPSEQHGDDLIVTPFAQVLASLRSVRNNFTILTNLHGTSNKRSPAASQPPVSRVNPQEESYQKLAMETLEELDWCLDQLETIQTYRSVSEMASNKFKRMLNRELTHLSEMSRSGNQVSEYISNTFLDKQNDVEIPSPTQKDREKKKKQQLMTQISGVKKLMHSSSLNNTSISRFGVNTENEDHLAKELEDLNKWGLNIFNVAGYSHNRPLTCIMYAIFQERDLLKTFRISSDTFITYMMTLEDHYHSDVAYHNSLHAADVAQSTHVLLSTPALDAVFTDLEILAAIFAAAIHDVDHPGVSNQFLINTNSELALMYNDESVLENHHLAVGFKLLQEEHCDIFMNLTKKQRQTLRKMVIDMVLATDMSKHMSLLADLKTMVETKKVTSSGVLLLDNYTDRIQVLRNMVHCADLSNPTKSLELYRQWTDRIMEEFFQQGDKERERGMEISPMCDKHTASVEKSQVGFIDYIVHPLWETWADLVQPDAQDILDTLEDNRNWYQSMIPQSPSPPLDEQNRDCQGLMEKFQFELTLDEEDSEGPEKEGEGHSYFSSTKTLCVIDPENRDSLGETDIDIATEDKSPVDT

[32] = target: 3',5'-cyclic-AMP phosphodiesterase 4D (Homo sapiens) (UniProt Q08499); conditions: Sf9
Chain of 3',5'-cyclic-AMP phosphodiesterase 4D (Homo sapiens) (Q08499 whole entry): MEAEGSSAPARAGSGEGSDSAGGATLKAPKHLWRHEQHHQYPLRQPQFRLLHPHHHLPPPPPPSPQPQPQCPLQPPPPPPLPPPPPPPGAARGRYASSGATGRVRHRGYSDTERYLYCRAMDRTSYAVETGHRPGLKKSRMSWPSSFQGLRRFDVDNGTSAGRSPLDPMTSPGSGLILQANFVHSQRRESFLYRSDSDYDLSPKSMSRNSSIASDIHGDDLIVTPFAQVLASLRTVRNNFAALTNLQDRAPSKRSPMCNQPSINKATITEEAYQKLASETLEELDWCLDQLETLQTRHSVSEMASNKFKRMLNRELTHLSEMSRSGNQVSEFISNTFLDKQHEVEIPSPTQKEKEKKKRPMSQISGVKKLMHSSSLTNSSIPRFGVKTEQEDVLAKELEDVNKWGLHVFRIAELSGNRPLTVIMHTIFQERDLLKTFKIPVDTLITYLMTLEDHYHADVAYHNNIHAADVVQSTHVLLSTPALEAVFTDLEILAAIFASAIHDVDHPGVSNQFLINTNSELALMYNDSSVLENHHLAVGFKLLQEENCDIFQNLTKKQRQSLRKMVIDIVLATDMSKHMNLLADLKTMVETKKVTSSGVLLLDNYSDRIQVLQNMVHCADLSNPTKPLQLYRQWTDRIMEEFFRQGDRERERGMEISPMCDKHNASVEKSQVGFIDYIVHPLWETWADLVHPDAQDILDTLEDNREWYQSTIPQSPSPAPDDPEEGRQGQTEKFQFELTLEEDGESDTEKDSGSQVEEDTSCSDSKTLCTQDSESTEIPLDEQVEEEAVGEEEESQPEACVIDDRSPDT

U-937 [33] = test: Selectivity ratio of IC50 for bovine brain PDE1 to IC50 for PDE4 isolated from human U937 cells; type: cell-based; outline: as §4
[34] = target: T2, cGMP-dependent 3',5'-cyclic phosphodiesterase; test: Inhibition of human platelet PDE2 at 10 uM
[35] = target: cGMP-specific 3',5'-cyclic phosphodiesterase PDE5 (Homo sapiens) (UniProt O76074); test: Inhibition of human platelet PDE5 at 10 uM
Phosphodiesterase 3 [36] = target: T3, Phosphodiesterase 3; test: Inhibition of human platelet PDE3 at 10 uM
Cavia porcellus [37] = test: Inhibition of ovalbumin-induced lung eosinophilia in Dunkin-Hartley guinea pig at 0.3 umol/kg administered intratracheally 2 hrs before ovalbumin challenge; type: functional; conditions: inhaled or nasal; outline: as §2

- half-life [1]: 3.15 h
- remaining at 1 h, 5 µM [3]: 100%
- Papp at 2 h, 10 µM [4]: < 1 ×10⁻⁶ cm/s
- IC50 (Phosphodiesterase 4 [6]): 0.06 nM
- IC50 (Phosphodiesterase 4 [8]): 0.04 nM
- permeability [9]: impermeable
- IC50 [10]: > 1000 nM
- half-life at 1 µM [12]: 2.87 h
- half-life [13]: > 4.67 h
- Stability [14]: Stable
- logD [18]: 4.48
- fraction unbound at 5 h, 5 µM [19]: 0.008
- half-life at 1 µM [20]: 3.95 h
- IC50 [22]: > 1000 nM
- IC50 (Phosphodiesterase 3 [23]): > 1000 nM
- remaining at 1 h, 5 µM [24]: 100%
- IC50 [25]: > 1000 nM
- remaining at 1 h, 1 µM [27]: 88%
- remaining at 1 h, 1 µM [28]: 100%
- fraction unbound at 5 h, 5 µM [30]: 0.0002
- T1/2 [31]: > 20 h
- T1/2 [32]: > 20 h
SMILES: CS(=O)(=O)Nc1ccc(C(=O)O[C@@H](Cc2c(Cl)c[n+]([O-])cc2Cl)c2ccc(OC(F)F)c(OCC3CC3)c2)cc1OCC1CC1
- inhibition in vivo at 0.01 µmol/kg (Cavia porcellus [2]): 47%
- Ratio IC50 (U-937 [5]): > 20000
- inhibition in vivo at 0.1 µmol/kg (Cavia porcellus [7]): 66%
- Ratio IC50 (U-937 [11]): > 20000
- Ratio IC50 (U-937 [15]): > 20000
- inhibition in vivo at 1 µmol/kg (Cavia porcellus [16]): 83%
- inhibition in vivo at 3 µmol/kg (Cavia porcellus [17]): 100%
- inhibition (Cavia porcellus [21]): Active
- inhibition (Cavia porcellus [26]): Dose-dependent effect
- ED50 (Cavia porcellus [26]; inhaled or nasal): 0.016 µmol/kg
- Ratio IC50 (U-937 [29]): > 20000
- Ratio IC50 (U-937 [33]): > 20000

- IC50 (Phosphodiesterase 4 [8]): 3.45 nM
- inhibition [34]: 0%
- inhibition [35]: 58%
- inhibition (Phosphodiesterase 3 [36]): 18%
SMILES: O=C(OC(Cc1c(Cl)cncc1Cl)c1ccc(OC(F)F)c(OCC2CC2)c1)c1ccc(OC(F)F)c(OCC2CC2)c1 (racemic)

- logD [18]: 4.43
SMILES: C[C@@H]1C[C@H]2[C@@H]3C[C@H](F)C4=CC(=O)C=C[C@]4(C)[C@@]3(F)[C@@H](O)C[C@]2(C)[C@@]1(OC(=O)c1ccco1)C(=O)SCF [FLUTICASONE FUROATE]
- inhibition in vivo at 0.3 µmol/kg (Cavia porcellus [37]): 90%
